Measurements from ChEMBL document CHEMBL4406880, “Design, synthesis, and bioactivity of dihydropyrimidine derivatives as kinesin spindle protein inhibitors” (Bioorg Med Chem, 2019).

Legend:
Format in all cases: functional
MOLT-4 [1] = experiment: Growth inhibition of human MOLT4 cells assessed as cell viability at 0.1 uM incubated for 48 hrs by sulforhodamine B assay; settings: MOLT-4, 48 h, read-out: Activity
SNB-19 = experiment: Growth inhibition of human SNB19 cells assessed as cell viability at 100 uM incubated for 48 hrs by sulforhodamine B assay; settings: SNB-19, 48 h, read-out: Activity
HOP-62 = experiment: Growth inhibition of human HOP62 cells incubated for 48 hrs by sulforhodamine B assay; settings: HOP-62, 48 h
Summary of the method: (§1)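 NCI-60 five-dose SRB assay in RPMI 1640 with 5% FBS, 37 °C, 5% CO2. Compound given at five tenfold dilutions, 0.01–100 µM, for 48 h. Adherent cells fixed with TCA, suspension cells with 16% final TCA. Bound SRB read at 515 nm and growth calculated against time-zero and untreated controls. GI50 taken from dose–response curves as the concentration giving a 50% decrease in net cell growth.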

UACC-62 = experiment: Growth inhibition of human UACC62 cells assessed as cell viability at 0.001 uM incubated for 48 hrs by sulforhodamine B assay relative to control; settings: UACC-62, 48 h, read-out: Activity
PC-3 = experiment: Growth inhibition of human PC3 cells assessed as cell viability at 0.001 uM incubated for 48 hrs by sulforhodamine B assay relative to control; settings: PC-3, 48 h, read-out: Activity
MDA-MB-231 = experiment: Growth inhibition of human MDA-MB-231 cells assessed as cell viability at 100 uM incubated for 48 hrs by sulforhodamine B assay; settings: MDA-MB-231, 48 h, read-out: Activity
HT-29 = experiment: Growth inhibition of human HT-29 cells assessed as cell viability at 1 uM incubated for 48 hrs by sulforhodamine B assay; settings: HT-29, 48 h, read-out: Activity
ACHN = experiment: Growth inhibition of human ACHN cells assessed as cell viability at 100 uM incubated for 48 hrs by sulforhodamine B assay; settings: read-out: Activity
Summary of the method: (§2)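 NCI-60 five-dose mode: five tenfold dilutions (0.01, 0.1, 1, 10, 100 µM) are applied for 48 h to cells in RPMI 1640 with 5% FBS at 37 °C. Endpoint is TCA fixation with sulforhodamine B read at 515 nm. % growth comes from the 0 h and control absorbances. GI50 is the concentration giving a 50% reduction in net cell growth.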

MDA-MB-468 = experiment: Growth inhibition of human MDA-MB-468 cells assessed as cell viability at 1 uM incubated for 48 hrs by sulforhodamine B assay; settings: MDA-MB-468, 48 h, read-out: Activity
T47D [2] = experiment: Growth inhibition of human T47D cells assessed as cell viability at 0.001 uM incubated for 48 hrs by sulforhodamine B assay relative to control; settings: read-out: Activity
786-0 [3] = experiment: Growth inhibition of human 786-0 cells assessed as cell viability at 0.001 uM incubated for 48 hrs by sulforhodamine B assay relative to control; settings: 786-0, 48 h, read-out: Activity
SR = experiment: Growth inhibition of human SR cells assessed as cell viability at 0.001 uM incubated for 48 hrs by sulforhodamine B assay relative to control; settings: read-out: Activity
MOLT-4 [4] = experiment: Growth inhibition of human MOLT4 cells assessed as cell viability at 100 uM incubated for 48 hrs by sulforhodamine B assay; settings: MOLT-4, 48 h, read-out: Activity
OVCAR-8 = experiment: Growth inhibition of human OVCAR8 cells assessed as cell viability at 1 uM incubated for 48 hrs by sulforhodamine B assay; settings: OVCAR-8, 48 h, read-out: Activity
OVCAR-4 = experiment: Growth inhibition of human OVCAR4 cells assessed as cell viability at 1 uM incubated for 48 hrs by sulforhodamine B assay; settings: OVCAR-4, 48 h, read-out: Activity
U-251 [5] = experiment: Growth inhibition of human U251 cells assessed as cell viability at 0.1 uM incubated for 48 hrs by sulforhodamine B assay; settings: U-251, 48 h, read-out: Activity
SNB-75 = experiment: Growth inhibition of human SNB75 cells assessed as cell viability at 100 uM incubated for 48 hrs by sulforhodamine B assay; settings: SNB-75, 48 h, read-out: Activity
U-251 [6] = experiment: Growth inhibition of human U251 cells assessed as cell viability at 0.001 uM incubated for 48 hrs by sulforhodamine B assay relative to control; settings: U-251, 48 h, read-out: Activity
SK-MEL-28 = experiment: Growth inhibition of human SK-MEL-28 cells assessed as cell viability at 100 uM incubated for 48 hrs by sulforhodamine B assay; settings: SK-MEL-28, 48 h, read-out: Activity
MOLT-4 [7] = experiment: Growth inhibition of human MOLT4 cells incubated for 48 hrs by sulforhodamine B assay; settings: MOLT-4, 48 h; summary of the method: as §1
UO-31 = experiment: Growth inhibition of human UO31 cells assessed as cell viability at 1 uM incubated for 48 hrs by sulforhodamine B assay; settings: UO-31, 48 h, read-out: Activity
OVCAR-3 [8] = experiment: Growth inhibition of human OVCAR3 cells assessed as cell viability at 0.1 uM incubated for 48 hrs by sulforhodamine B assay; settings: OVCAR-3, 48 h, read-out: Activity
786-0 [9] = experiment: Growth inhibition of human 786-0 cells assessed as cell viability at 0.1 uM incubated for 48 hrs by sulforhodamine B assay; settings: 786-0, 48 h, read-out: Activity; summary of the method: as §2
NCI-H226 = experiment: Growth inhibition of human NCI-H226 cells assessed as cell viability at 0.001 uM incubated for 48 hrs by sulforhodamine B assay relative to control; settings: NCI-H226, 48 h, read-out: Activity
T47D [10] = experiment: Growth inhibition of human T47D cells assessed as cell viability at 100 uM incubated for 48 hrs by sulforhodamine B assay; settings: read-out: Activity
NCI-H322M = experiment: Growth inhibition of human NCI-H322M cells incubated for 48 hrs by sulforhodamine B assay
Summary of the method: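 NCI-60 five-dose assay, SRB end-point, same culture conditions. Compound is tested at tenfold dilutions of 0.01, 0.1, 1, 10 and 100 µM for 48 h at 37 °C, with DMSO/PBS vehicle controls. Percentage growth at each concentration is taken against untreated cells and a time-zero plate. GI50 is 50% net growth decrease, TGI is total growth inhibition, and LC50 is 50% loss of initial cells.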

NCI-H522 = experiment: Growth inhibition of human NCI-H522 cells assessed as cell viability at 100 uM incubated for 48 hrs by sulforhodamine B assay; settings: NCI-H522, 48 h, read-out: Activity
OVCAR-3 [11] = experiment: Growth inhibition of human OVCAR3 cells assessed as cell viability at 0.001 uM incubated for 48 hrs by sulforhodamine B assay relative to control; settings: OVCAR-3, 48 h, read-out: Activity
[12] = read-out: LC50 (the source's name)
[13] = read-out: pLC50 (the source's name) (converted)

CC1=C(C(=O)OCc2ccccc2)C(c2ccc3c(c2)OCO3)n2c(nc3ccccc32)N1 (racemic)
viability at 0.1 µM (MOLT-4 [1]): 99% | viability at 100 µM (SNB-19): 28% | GI50 (HOP-62; read-out: GI50): 0.78 µM | CC50 (HOP-62; [12]): > 100 µM | TGI (HOP-62; read-out: TGI): > 100 µM | GI50 (HOP-62; read-out: pGI50 (converted)): 0.776 µM | CC50 (HOP-62; [13]): > 100 µM | TGI (HOP-62; read-out: pTGI): > 100 µM | viability at 0.001 µM (UACC-62): 90% | viability at 0.001 µM (PC-3): 89% | viability at 100 µM (MDA-MB-231): 49% | viability at 1 µM (HT-29): 8% | viability at 100 µM (ACHN): 35% | viability at 1 µM (MDA-MB-468): -9% | viability at 0.001 µM (T47D [2]): 82% | viability at 0.001 µM (786-0 [3]): 94% | viability at 0.001 µM (SR): 84% | viability at 100 µM (MOLT-4 [4]): 33% | viability at 1 µM (OVCAR-8): 38% | viability at 1 µM (OVCAR-4): 61% | viability at 0.1 µM (U-251 [5]): 96% | viability at 100 µM (SNB-75): -24% | viability at 0.001 µM (U-251 [6]): 94% | viability at 100 µM (SK-MEL-28): 60% | GI50 (MOLT-4 [7]; read-out: GI50): 0.75 µM | CC50 (MOLT-4 [7]; [12]): > 100 µM | TGI (MOLT-4 [7]; read-out: TGI): > 100 µM | GI50 (MOLT-4 [7]; read-out: pGI50 (converted)): 0.759 µM | CC50 (MOLT-4 [7]; [13]): > 100 µM | TGI (MOLT-4 [7]; read-out: pTGI): > 100 µM | viability at 1 µM (UO-31): 38% | viability at 0.1 µM (OVCAR-3 [8]): 85% | viability at 0.1 µM (786-0 [9]): 97% | viability at 0.001 µM (NCI-H226): 93% | viability at 100 µM (T47D [10]): 34% | LC50 (concentration killing 50% of initial cells) (NCI-H322M; read-out: LC50): > 100 µM | TGI (NCI-H322M; read-out: TGI): > 100 µM | LC50 (concentration killing 50% of initial cells) (NCI-H322M; read-out: pLC50 (converted)): > 100 µM | TGI (NCI-H322M; read-out: pTGI): > 100 µM | viability at 100 µM (NCI-H522): -8% | viability at 0.001 µM (OVCAR-3 [11]): 95%
